Tests used:
[1] = cited from earlier work
[2] = Plasma pharmacokinetics of sildenafil and N-desmethyl-sildenafil; format: in vivo, human; conditions: for AUCinf, Intrasubject CV / AUClast, Intrasubject CV / Cmax, Intrasubject CV: fixed effect model, sacubitril/valsartan + sildenafil vs. sildenafil alone; for Tmax (median time to reach maximum concentration): single-dose oral administration of sildenafil; for AUC(0-t): AUClast
In short: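 Male hypertensive patients received single oral sildenafil 50 mg alone (Day 1), then again on Day 8 with sacubitril/valsartan 400 mg q.d. at steady state. Plasma sildenafil and N-desmethyl-sildenafil were profiled after each dose. Outputs were AUCinf, AUClast, T1/2, Cmax and Tmax. Log-transformed parameters went into a fixed-effect model with subject and treatment as factors; combination was test, sildenafil alone reference. Output was back-transformed GMR with 90% CI.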

[3] = Plasma pharmacokinetics of sacubitril/valsartan analytes at steady state; format: in vivo, human; conditions: for AUCtau,ss, Intrasubject CV / Cmax,ss, Intrasubject CV: fixed effect model; for AUC / Cmax: male, human, oral, Mean ± SD; for AUC / Cmax / Tmax (time of peak concentrations): plasma; for AUC: AUCtau,ss, Sacubitril/valsartan alone (400 mg q.d., steady state, Day 7); for Cmax: Cmax,ss; for Tmax (time of peak concentrations): oral administration of sacubitril/valsartan, steady state
In short: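 Male hypertensive patients took oral sacubitril/valsartan 400 mg q.d. on Days 3–7, with predose samples on Days 3–6. Plasma sacubitril, sacubitrilat and valsartan were profiled at steady state on Day 7 and on Day 8 with single-dose sildenafil 50 mg. Outputs were AUCtau,ss, Cmax,ss and Tmax,ss. Log-transformed parameters went into a fixed-effect model with subject and treatment as factors; combination was test, monotherapy reference. Output was back-transformed GMR with 90% CI.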

[4] = test system: patients with mild-to-moderate hypertension; experiment: Safety assessments; format: in vivo, human; conditions: for safety and tolerability: single-dose sildenafil 50 mg, sacubitril/valsartan 400 mg q.d., coadministration
In short: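 Adverse events were recorded across three sequential periods in male hypertensive patients: single oral sildenafil 50 mg (Day 1), sacubitril/valsartan 400 mg q.d. (Days 3–7), and both together (Day 8). Events were graded by intensity and by suspected relation to study drug. They were summarised by treatment and visit/time, as number and percentage of subjects by body system and treatment.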

[5] = test system: patients with HFrEF; conditions: cited from earlier work
[6] = test system: healthy subjects; conditions: 40 mg and 80 mg doses; cited from earlier work
[7] = 200 mg twice daily or 400 mg q.d., healthy individuals; cited from earlier work
[8] = sacubitril/valsartan and warfarin coadministered; cited from earlier work
[9] = cited from earlier work; remark: listed apart in the source
[10] = plasma, Sacubitril/valsartan + Sildenafil (Day 8)
[11] = plasma, Sildenafil alone (50 mg single dose, Day 1)
[12] = plasma, Sildenafil alone (Day 1)
[13] = 400 mg, Sacubitril/valsartan alone (Day 7)
[14] = Sacubitril/valsartan + Sildenafil (Day 8)
[15] = coadministration of sacubitril/valsartan and sildenafil vs. sacubitril/valsartan alone

Compound | AUCinf, Intrasubject CV [2] [%] | AUClast, Intrasubject CV [2] [%] | Cmax, Intrasubject CV [2] [%] | Tmax (median time to reach maximum concentration) ([2]; plasma) [h] | AUCtau,ss, Intrasubject CV [3] [%] | Cmax,ss, Intrasubject CV [3] [%] | AUC ([3]; 400 mg) [ng·h/mL] | Cmax [3, 13] [ng/mL] | Cmax [3, 14] [ng/mL] | Tmax (time of peak concentrations) [3] [h] | safety and tolerability [4] | decrease in Cmax [3, 15] [%] | also measured
CCCc1nn(C)c2c(=O)[nH]c(-c3cc(S(=O)(=O)N4CCNCC4)ccc3OCC)nc12 [N‐desmethyl‐sildenafil] | 15.9 | 16.4 | 26.7 | 1 | – | – | – | – | – | – | – | – | share of sildenafil's pharmacological effects accounted for [1]: 20%; plasma concentration relative to parent compound ([1]; relative to sildenafil): ~40%; potency relative to parent compound ([1]; relative to sildenafil): ~50%; decrease in Cmax ([2]; coadministration of sildenafil and sacubitril/valsartan vs. sildenafil alone): 14%; AUCinf, Adjusted geometric mean [2, 10]: 305 ng·h/mL; AUClast, Adjusted geometric mean [2, 10]: 278 ng·h/mL; AUClast, Mean ± SD [2, 10]: 305 ± 133 ng·h/mL; Cmax, Adjusted geometric mean [2, 10]: 75.9 ng/mL; Cmax, Mean ± SD [2, 10]: 84.6 ± 39.3 ng/mL; AUCinf, Mean ± SD [2, 11]: 359 ± 157 ng·h/mL; Cmax, Mean ± SD [2, 11]: 95.1 ± 32.5 ng/mL; AUCinf, Adjusted geometric mean [2, 12]: 327 ng·h/mL; AUClast, Adjusted geometric mean [2, 12]: 297 ng·h/mL; AUClast, Mean ± SD [2, 12]: 331 ± 152 ng·h/mL; Cmax, Adjusted geometric mean [2, 12]: 88.4 ng/mL; terminal half-life (T1/2) ([2]; plasma, sildenafil administered alone): 5.3 ± 1.6 h; terminal half-life (T1/2) ([2]; plasma, sildenafil coadministered with sacubitril/valsartan): 6.2 ± 1.9 h
C[C@H](C[C@@H](Cc1ccc(-c2ccccc2)cc1)NC(=O)CCC(=O)O)C(=O)O [Sacubitrilat] | – | – | – | – | 3.75 | 13 | 143000 ± 26300 | 14900 ± 2250 | 14000 ± 2420 | 2.0 | – | – | –
CCCc1nn(C)c2c(=O)[nH]c(-c3cc(S(=O)(=O)N4CCN(C)CC4)ccc3OCC)nc12 [Sildenafil] | 23.4 | 23.4 | 35.5 | 0.5 | – | – | – | – | – | – | generally safe and well‐tolerated | – | suspected treatment-related AEs of moderate intensity ([4]; per study period): 1 AE; cardiac output ([5]; 50 mg sildenafil, patients with HFrEF): increased; safety and tolerability ([5]; sildenafil administered to patients with HFrEF): safe and well tolerated; half-life ([2]; male, human, plasma, oral, 50 mg): 3.7 ± 1 h; AUC(0-t) ([2]; male, human, plasma, oral, 50 mg, Mean ± SD, plasma, Sildenafil alone (Day 1)): 587 ± 270 ng·h/mL; AUC(0-t) ([2]; male, human, plasma, oral, Mean ± SD, plasma, Sacubitril/valsartan + Sildenafil (Day 8)): 612 ± 297 ng·h/mL; Cmax ([2]; male, human, plasma, oral, Cmax, Mean ± SD, plasma, Sacubitril/valsartan + Sildenafil (Day 8)): 189 ± 99.6 ng/mL; duration of BP-lowering effect postdosing [6]: 5 h
Sacubitril/valsartan | – | – | – | – | – | – | – | – | – | – | generally safe and well‐tolerated | – | time to achieve steady-state levels [7]: 3 days; impact on the pharmacokinetics of the CYP2C9 substrate warfarin [8]: no impact
CCCCC(=O)N(Cc1ccc(-c2ccccc2-c2nnn[nH]2)cc1)[C@H](C(=O)O)C(C)C [Valsartan] | – | – | – | – | 28 | 32.6 | 33000 ± 12400 | 5300 ± 1750 | 3350 ± 1480 | 2.0 | – | 39 | intersubject variability in pharmacokinetic parameters [9]: 44%; decrease in AUC [3, 15]: 29%
CCOC(=O)[C@H](C)C[C@@H](Cc1ccc(-c2ccccc2)cc1)NC(=O)CCC(=O)O [Sacubitril] | – | – | – | – | 12.2 | 45.3 | 3400 ± 1000 | 2470 ± 865 | 2310 ± 1020 | 0.5 | – | 10 | –

— PMC5836847 (Clinical Pharmacology and Therapeutics, 2017)
